Rows were chosen to be rich in hits. Some 1.9% of all compounds tested hit in one or more screens of this group.
T cell modulator – T cell immune modulation candidate | 2C CD8+ T cell-vesicle binding, flow cytometry; hits give low values | response (vesicle binding), % at 7 µM | hit rate 0.068% among 330,000 | AID 2052;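 active = response, share of CD8 T cells binding vesicles, and their 90th percentile fluorescence all below set limits, cut at about 80% in these data, passing the limit was not always enough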;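 also: values below 100% mean blocked vesicle binding to the CD8+ T cells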
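Material: murine 2C transgenic CD8+ T lymphocytes / Also added: QL9-peptide-loaded Drosophila micro-vesicles bearing Ld, ICAM-1 and B7-1 / Schedule: binding step 1.5 h, 37 °C, antibody labelling 20 min, ice / Signal: flow cytometry, PE anti-B7-1 (FL2) versus Alexa647 anti-CD8 (FL8), PFA-fixed / Evaluation: percent CD8+ FL2 mean versus row control / Benchmarks: naked versus QL9-loaded vesicles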
MIN6 prolif – inducers of beta-cell replication in MIN6 cells; MIN6 cells proliferation, ATPlite luminescence, 48 h; cells starved in 0.2% serum; 100% = growth in 10% serum; proliferation, % at 10 µM; hit rate 0.29% among 330,000; AID 2380;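 active = compounds whose signal lies at least 3.5 SD above the mean of all wells on their plate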
KLK7 zymogen act – activators of human kallikrein-7 zymogen. purified proKLK7, EDANS-DABCYL substrate fluorescence; 100% is mature enzyme control, 0% vehicle. hit rate 0.9% among 370,000. activation, % at 7 µM. P49862;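 active = activation above the mean of all tested compounds plus 3 SD, computed per campaign excluding outliers beyond control limits, cut at about 13% in these data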
Target sequence (P49862 whole entry, looked up): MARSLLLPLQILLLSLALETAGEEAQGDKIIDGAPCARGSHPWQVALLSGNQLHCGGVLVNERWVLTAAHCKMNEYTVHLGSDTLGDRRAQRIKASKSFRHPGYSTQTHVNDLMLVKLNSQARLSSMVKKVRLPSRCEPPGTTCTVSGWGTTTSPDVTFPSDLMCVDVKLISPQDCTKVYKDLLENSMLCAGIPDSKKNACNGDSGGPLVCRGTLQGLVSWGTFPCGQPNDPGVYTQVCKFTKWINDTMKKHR
Rce1 inh – blocks yeast Ras-converting enzyme; calls only; yeast membranes, quenched prenylated peptide cleavage fluorescence; AID 2563; hit rate 0.27% among 290,000;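 active = fall in fluorescence gain of 50% or more versus controls, with final raw signal at or below 3038400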
Target sequence (Q03530 whole entry, looked up): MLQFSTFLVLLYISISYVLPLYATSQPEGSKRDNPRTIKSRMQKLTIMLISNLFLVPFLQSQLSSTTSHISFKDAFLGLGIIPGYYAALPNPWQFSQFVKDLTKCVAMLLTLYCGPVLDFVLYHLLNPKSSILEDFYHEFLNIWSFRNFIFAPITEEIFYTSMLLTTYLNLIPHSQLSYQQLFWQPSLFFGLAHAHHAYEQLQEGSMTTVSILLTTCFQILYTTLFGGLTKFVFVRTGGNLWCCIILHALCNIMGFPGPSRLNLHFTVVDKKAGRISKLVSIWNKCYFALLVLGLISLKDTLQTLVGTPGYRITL
Yeast superoxide – lowers age-related superoxide in aged yeast cells. hit rate 0.18% among 330,000. superoxide response (% of plate mean), % at 10 µM. S. cerevisiae aged cells, superoxide DHE fluorescence; hits give low values;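 active = superoxide response under a set limit, about three screen SD below normal, cut at about 65% in these data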;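 also: yeast aged for seven days with compound at 30 °C before DHE staining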
V-ATPase pH – alters yeast V-ATPase proton transport; S. cerevisiae, pHLuorin cytosolic pH fluorescence; response, % at 10 µM; hit rate 0.37% among 350,000; AID 504577; in the data active = response mostly above about 7.3%, no sharp cut-off; inactive = mostly below about 5.4%; also: actives read high
CR mimetic CP – yeast aging superoxide inhibition, cherry pick confirmation | shares compounds with Yeast superoxide | S. cerevisiae aging, superoxide DHE fluorescence; hits give low values | superoxide response (% of plate), % at 10 µM | hit rate 1% among 850 | AID 434994;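 active = superoxide signal below 65% of the plate average of sample wells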;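 also: cells aged with compound for 7 days at 30 degrees C before staining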
DHE counter – DHE fluorescence interference, counter-screen artifact; shares compounds with Yeast superoxide; S. cerevisiae BY4741, flow cytometry; hits give low values; fluorescence response, % at 10 µM; 850 tested, under 10 active;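 active = fluorescence response below 15%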;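 also: lower means stronger quenching of DHE signal or ROS scavenging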
V-ATPase pH SP – modulates yeast V-ATPase proton transport. response, % at 10 µM. AID 602197. S. cerevisiae pHLuorin cytosolic pH. shares compounds with V-ATPase pH. hit rate 2% among 980; in the data active = response above about 24%
proKLK7 act conf – confirmation of human kallikrein-7 zymogen activators; hit rate 68% among 3,200; activation, % at 7 µM; AID 686949; shares compounds with KLK7 zymogen act; purified proKLK7, EDANS-DABCYL substrate fluorescence; scaled: vehicle 0, mature enzyme 100;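 active = activation, as change over the incubation, above the mean of all tested compounds plus 3 SD, cut at about 13% in these data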
EDANS-DABCYL int – counter-screen for kallikrein-7 activators: EDANS-DABCYL optical interference; shares compounds with KLK7 zymogen act; EDANS-DABCYL substrate fluorescence interference, no enzyme, 4 h; solvent 0%, active enzyme control 100%; activation, % at 7 µM; hit rate 80% among 3,200; AID 686952;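 active = activation above the all-compound mean plus 3 SD, ignoring values outside control-based bounds, cut at about 4.8% in these data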;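 also: value is the 4 h activation minus the activation read at time zero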
A number is an active result.

How did CCc1cc(=O)oc2cc(C)cc(OCC(=O)N3CCC(C(=O)O)CC3)c12 do in these assays?
T cell modulator: inactive; MIN6 prolif: inactive; KLK7 zymogen act: 16; Rce1 inh: inactive; Yeast superoxide: inactive; V-ATPase pH: inactive; proKLK7 act conf: 19; EDANS-DABCYL int: 19

Results for O=S(=O)(c1ccc(S(=O)(=O)N2CCN(C3CCCCC3)CC2)cc1)N1CCCCCC1 ?
KLK7 zymogen act: inactive; V-ATPase pH: inactive

Results for CC(C)(C)C(=O)Nc1ccccc1C(=O)NCCC(=O)Nc1ccccc1 ?
T cell modulator: inactive; MIN6 prolif: inactive; KLK7 zymogen act: inactive; Rce1 inh: inactive; Yeast superoxide: inactive; V-ATPase pH: 11; V-ATPase pH SP: inactive

Results for COc1cccc(-c2nn(C)c3sc(C(=O)NCc4ccc(C)cc4)cc23)c1 ?
T cell modulator: inactive; MIN6 prolif: inactive; KLK7 zymogen act: inactive; Rce1 inh: inactive; Yeast superoxide: inactive; V-ATPase pH: inactive

How did CCOc1ccc(C(=O)N2CCN(c3cccc(Cl)c3)CC2)cc1 do in these assays?
T cell modulator: inactive; MIN6 prolif: inactive; KLK7 zymogen act: inactive; Rce1 inh: inactive; Yeast superoxide: inactive; V-ATPase pH: inactive; CR mimetic CP: inactive; DHE counter: inactive

What do the screens show for `CCOC(=O)CSc1nnc(-c2ccccc2)o1`?
T cell modulator: inactive; MIN6 prolif: inactive; KLK7 zymogen act: inactive; Rce1 inh: inactive; Yeast superoxide: inactive; V-ATPase pH: inactive; CR mimetic CP: inactive; DHE counter: inactive; V-ATPase pH SP: inactive

How did COCCn1c(SCC(=O)NNC(=O)c2ccccc2)nc2ccccc21 do in these assays?
T cell modulator: inactive; MIN6 prolif: inactive; KLK7 zymogen act: inactive; Yeast superoxide: inactive; V-ATPase pH: 11.8; V-ATPase pH SP: inactive

Results for O=C(CN1CCc2ccccc2C1)Nc1ccccc1N1CCCCCC1 ?
T cell modulator: inactive; MIN6 prolif: inactive; Rce1 inh: inactive; Yeast superoxide: inactive; V-ATPase pH: 16.4; V-ATPase pH SP: inactive

Results for O=C(O)c1cc2nccc(-c3ccco3)n2n1 ?
T cell modulator: inactive; MIN6 prolif: inactive; KLK7 zymogen act: 18; Rce1 inh: inactive; Yeast superoxide: inactive; V-ATPase pH: inactive; proKLK7 act conf: 23; EDANS-DABCYL int: 22

What do the screens show for `CSc1ccccc1NC(=O)COC(=O)Cn1cc(C(F)(F)F)ccc1=O`?
T cell modulator: inactive; MIN6 prolif: inactive; KLK7 zymogen act: inactive; Yeast superoxide: inactive; V-ATPase pH: inactive

What do the screens show for `N#CC(c1nc2ccccc2nc1N1CCCC1)S(=O)(=O)c1ccccc1` (stereo unspecified)?
T cell modulator: inactive; MIN6 prolif: inactive; KLK7 zymogen act: inactive; Rce1 inh: inactive; Yeast superoxide: 63; V-ATPase pH: inactive; CR mimetic CP: inactive; DHE counter: inactive

Results for Cc1ccccc1Cn1cc(NC(=O)c2noc3c2CC(C(C)(C)C)CC3)cn1 (stereo unspecified) ?
T cell modulator: inactive; MIN6 prolif: inactive; KLK7 zymogen act: inactive; Rce1 inh: inactive; Yeast superoxide: 65; V-ATPase pH: inactive; CR mimetic CP: inactive; DHE counter: inactive

What do the screens show for `O=Cc1ccccc1-c1cn(CCCOCc2ccccc2)nn1`?
T cell modulator: inactive; MIN6 prolif: inactive; KLK7 zymogen act: inactive; Rce1 inh: inactive; Yeast superoxide: inactive; V-ATPase pH: inactive

What do the screens show for `Cc1cccn2c(=O)c3cc(C(=O)NCCc4ccccc4)c(=N)n(Cc4ccco4)c3nc12`?
T cell modulator: inactive; MIN6 prolif: inactive; KLK7 zymogen act: inactive; Yeast superoxide: inactive; V-ATPase pH: inactive

How did CCOC(=O)N1CCN(C(=O)c2cc3n(n2)C(C(F)(F)F)CC(c2ccc4c(c2)OCO4)N3)CC1 (stereo unspecified) do in these assays?
T cell modulator: inactive; MIN6 prolif: inactive; KLK7 zymogen act: inactive; Rce1 inh: inactive; Yeast superoxide: inactive; V-ATPase pH: 7.4; V-ATPase pH SP: inactive

Results for COc1ccc(NC(=O)c2ccc(N3CCCC3=O)cc2)cc1Cl ?
T cell modulator: inactive; MIN6 prolif: inactive; KLK7 zymogen act: inactive; Yeast superoxide: inactive; V-ATPase pH: inactive

How did Cc1cccn2c(=O)c3cc(C(=O)NCc4ccco4)c(=N)n(C(C)C)c3nc12 do in these assays?
T cell modulator: inactive; MIN6 prolif: inactive; KLK7 zymogen act: 26; Rce1 inh: inactive; Yeast superoxide: 64; V-ATPase pH: inactive; CR mimetic CP: inactive; DHE counter: inactive; proKLK7 act conf: inactive; EDANS-DABCYL int: inactive

Results for CCOC(=O)C(=O)c1cn(C2OCC(OC(C)=O)C(OC(C)=O)C2OC(C)=O)c2ccccc12 (stereo unspecified) ?
T cell modulator: inactive; MIN6 prolif: inactive; KLK7 zymogen act: inactive; Rce1 inh: inactive; Yeast superoxide: inactive; V-ATPase pH: 13.9; V-ATPase pH SP: inactive

What do the screens show for `CCn1cc(C(=O)NCc2ccccc2OC)c(=O)c2ccc(C)nc21`?
T cell modulator: inactive; MIN6 prolif: inactive; Rce1 inh: inactive; Yeast superoxide: inactive

What do the screens show for `O=C(O)CCCN1C(=O)c2cccc3cccc(c23)C1=O`?
T cell modulator: inactive; MIN6 prolif: inactive; KLK7 zymogen act: inactive; Yeast superoxide: inactive; V-ATPase pH: inactive

How did Cc1cccc(N(CC(=O)NC2CCCC2)C(=O)c2csnn2)c1C do in these assays?
T cell modulator: inactive; MIN6 prolif: inactive; KLK7 zymogen act: inactive; Rce1 inh: inactive; Yeast superoxide: inactive; V-ATPase pH: inactive

Results for COc1ccc(C(=O)N2CCN(c3cccc(Cl)c3)CC2)cc1 ?
T cell modulator: inactive; MIN6 prolif: inactive; KLK7 zymogen act: inactive; Rce1 inh: inactive; Yeast superoxide: inactive; V-ATPase pH: inactive; CR mimetic CP: inactive; DHE counter: inactive

How did CCOC(=O)Cc1cc(=O)n2[nH]c(C)c(-c3ccccc3OC)c2n1 do in these assays?
T cell modulator: inactive; MIN6 prolif: inactive; KLK7 zymogen act: inactive; Rce1 inh: inactive; Yeast superoxide: inactive; V-ATPase pH: 19.4; V-ATPase pH SP: inactive

How did COc1ccc(/C=C/C(=O)c2ccc(O)cc2)cc1 do in these assays?
T cell modulator: inactive; MIN6 prolif: inactive; KLK7 zymogen act: 13; Rce1 inh: inactive; Yeast superoxide: inactive; V-ATPase pH: 9.3; V-ATPase pH SP: inactive; proKLK7 act conf: inactive; EDANS-DABCYL int: inactive

What do the screens show for `COc1ccc(CC(=O)Nc2nc(-c3cccnc3)cs2)cc1`?
T cell modulator: inactive; MIN6 prolif: inactive; KLK7 zymogen act: inactive; Rce1 inh: inactive; Yeast superoxide: 63; V-ATPase pH: inactive; CR mimetic CP: inactive; DHE counter: inactive
